# Laboratory results taken from ChEMBL document CHEMBL1128574, “Glycosylated peptide hormones: pharmacological properties and conformational studies of analogues of [1-desamino,8-D-arginine]vasopressin” (J Med Chem, 1995).
# Bridge positions count the residues as written; N and C are the ends. Square brackets hold non-standard residues; d marks the D form. Peptide text beside a SMILES is read from it. * marks the point of attachment. X2 = CC(=O)OC[C@@H]1O[C@@H](*)[C@@H](OC(C)=O)[C@@H](OC(C)=O)[C@H]1OC(C)=O; X1 = OC[C@@H]1O[C@@H](*)[C@@H](O)[C@@H](O)[C@H]1O; Mpa = O=C(O)CCS
# Assays:
# [1] = Half life administered intravenously in rats.; format: ADME, organism-based; conditions: rat, in vivo, iv
# In short: (§1)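 Anaesthetized (Inactin) male Sprague-Dawley rats, 250–300 g. 1.0 μg peptide in 0.2 mL sterile 0.9% NaCl injected into a catheterized jugular vein. Carotid blood samples (0.2 mL) taken as EDTA plasma and quantified by RIA (ADA 6 antibody, [125I]Tyr2-DDAVP tracer). Half-life and trapezoidal AUC given as mean ± SEM of n rats.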
# [2] = Degradation in vitro by rat intestinal juice.; format: ADME, organism-based
# In short: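 Rat intestinal juice was a 0.9% NaCl rinse of a 10 cm small-intestine segment, centrifuged at 10000g and stored at −20 °C. Incubation matched the chymotrypsin assay (1 mM peptide, 37 °C, pH 7.8) except for 165 mM Tris. Juice amount was set to degrade DDAVP at 2%/min. Time course by RP-HPLC.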
# [3] = Cmax value administered intraintestinal in rats.; format: ADME, organism-based; conditions: rat, in vivo
# In short: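 Anaesthetized (Inactin) male Sprague-Dawley rats, 250–300 g, 37 °C. 100 μg peptide in 1 mL 0.9% NaCl given into a cannulated 15 cm intestinal segment. Plasma peptide measured by RIA at set time points; the maximal plasma concentration is reported as mean ± SEM of n rats.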
# [4] = Relative transport rate as the ratio of transport rate to that of PEG 4000.; format: ADME
# In short: (§2)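 Rat small-intestine pieces, about 35 cm distal to pylorus and free of Peyer's patches, mounted in a modified Ussing chamber (1.47 cm2) at 37 °C in oxygenated Krebs-Ringer, pH 7.4. Peptide, [3H]PEG 1000 and [14C]PEG 4000 added apically. Basolateral samples taken every 15 min and assayed by RIA or scintillation counting. Papp = (dQ/dt)/(A·C0), expressed relative to each PEG.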
# [5] = Degradation in vitro by alpha-chymotrypsin.; format: ADME
# In short: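 Peptide (1 mM final) incubated with α-chymotrypsin (1 mg/mL final) at 37 °C in 25 mM Tris, 65 mM NaCl, 2.5 mM CaCl2, pH 7.8. Reaction stopped with ice-cold TCA and centrifuged. Remaining peptide measured over time by RP-HPLC against an enzyme-free reference, giving the half-life.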
# [6] = Relative transport rate as the ratio of transport rate to that of PEG 1000.; format: ADME; in short: as §2
# Rattus norvegicus [7] = assay: Area under the curve administered intraintestinal in rats.; format: ADME, organism-based; conditions: in vivo, other
# In short: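 Anaesthetized (Inactin) male Sprague-Dawley rats, 250–300 g, kept at 37 °C. 100 μg peptide in 1 mL 0.9% NaCl given into a cannulated, rinsed 15 cm small-intestine segment starting 10 cm distal to pylorus, after 30 min recovery. Carotid blood sampled, EDTA plasma assayed by RIA (antibody ADA 6). AUC by trapezoidal rule; mean ± SEM of n rats.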
# [8] = Bioavailability in rat administered i.d.; format: ADME, organism-based; conditions: in vivo
# In short: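 Computed as (AUCii/doseii)/(AUCiv/doseiv). Anaesthetized male Sprague-Dawley rats received 100 μg intraintestinally into a cannulated jejunal segment or 1.0 μg iv via jugular vein, both in 0.9% NaCl. Plasma levels by RIA; AUC by trapezoidal rule.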
# Rattus norvegicus [9] = assay: Area under the curve administered intravenously in rats.; format: ADME, organism-based; conditions: in vivo, iv; in short: as §1
# [10] = molecular target: T1, Vasopressin receptor (Rattus norvegicus) (UniProt P48974+P30560+Q00788)
# [11] = molecular target: T1, Vasopressin receptor (Rattus norvegicus); assay: Percent inhibition of vasopressin receptor agonistic activity in vivo in rats; format: functional, organism-based; conditions: concentration not given here
# In short: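 Overnight-hydrated male Sprague-Dawley rats. Peptide injected 1 min before a fixed vasopressin dose, set per rat to give similar antidiuretic responses. Inhibition was read at a 330-fold molar excess over vasopressin as percent inhibition of the antidiuretic effect. Mean of two experiments.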
# [12] = molecular target: T1, Vasopressin receptor (Rattus norvegicus); assay: Compound was tested in vitro for its ability to displace radioligand [3H]vasopressin from the vasopressin receptor in rat renal medullary membrane in presence of V1-antagonist; format: functional, cell membranes; conditions: Renal medulla
# In short: (§3)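 Rat renal medullary membranes (250 μg protein) incubated for 120 min at room temperature with 1 nM [3H]vasopressin and increasing peptide concentrations, with or without 10 nM of the V1 antagonist [Phenylac1,D-Tyr(Me)2,Arg6,8,Lys-NH2 9]vasopressin. Membranes were pelleted and washed, and bound label was counted by liquid scintillation.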
# [13] = molecular target: T1, Vasopressin receptor (Rattus norvegicus); assay: Compound was tested in vitro for its ability to displace radioligand [3H]vasopressin from the vasopressin receptor in rat renal medullary membrane in absence of V1-antagonist; format: functional, cell membranes; conditions: Renal medulla; in short: as §3
SMILES,half-life [1],half-life [2],Cmax [3],Ratio [4],half-life [5],Ratio [6],AUC (Rattus norvegicus [7]),bioavailability [8],AUC (Rattus norvegicus [9]),Antidiuretic activity [10],inhibition [11],Displacement [12],Displacement [13]
NC(=O)CNC(=O)[C@H](CCCN=C(N)N)NC(=O)[C@@H]1CCCN1C(=O)[C@@H]1CSSCCC(=O)N[C@@H](Cc2ccc(O)cc2)C(=O)N[C@@H](Cc2ccccc2)C(=O)N[C@@H](CO[C@@H]2O[C@@H](CO)[C@H](O)[C@H](O)[C@@H]2O)C(=O)N[C@@H](CC(N)=O)C(=O)N1 ([Mpa]YFS(X1)NCPRG-NH2; disulfide 1-6),20 min,320 min,2.5 ng/mL,2.56,37 min,0.96,5.75 ng·h/mL,1.6%,3.52 ng·h/mL,0.06 IU µM-1,4%,55%,55%
CC(=O)OC[C@@H]1O[C@@H](OC[C@@H]2NC(=O)[C@H](Cc3ccccc3)NC(=O)[C@H](Cc3ccc(O)cc3)NC(=O)CCSSC[C@@H](C(=O)N3CCC[C@H]3C(=O)N[C@@H](CCCN=C(N)N)C(=O)NCC(N)=O)NC(=O)[C@H](CC(N)=O)NC2=O)[C@@H](OC(C)=O)[C@@H](OC(C)=O)[C@H]1OC(C)=O ([Mpa]YFS(X2)NCPRG-NH2; disulfide 1-6),35 min,230 min,3.6 ng/mL,2.83,180 min,1.09,10.3 ng·h/mL,2.1%,4.97 ng·h/mL,0.31 IU µM-1,3%,45%,45%

# Results, then the compound that gave them:
half-life [1],half-life [2],Cmax [3],Ratio [4],half-life [5],Ratio [6],AUC (Rattus norvegicus [7]),bioavailability [8],AUC (Rattus norvegicus [9]),Antidiuretic activity [10],inhibition [11],Displacement [12],Displacement [13],SMILES
32 min,280 min,1.4 ng/mL,1.66,37 min,0.62,2.35 ng·h/mL,0.5%,4.63 ng·h/mL,,,,,NC(=O)CNC(=O)[C@@H](CCCN=C(N)N)NC(=O)[C@@H]1CCCN1C(=O)[C@@H]1CSSCCC(=O)N[C@H](Cc2ccc(O)cc2)C(=O)N[C@@H](Cc2ccccc2)C(=O)N[C@@H](CO)C(=O)N[C@@H](CC(N)=O)C(=O)N1
,,,,,,,,,810 IU µM-1,,,,NC(=O)CNC(=O)[C@H](CCCN=C(N)N)NC(=O)[C@@H]1CCCN1C(=O)[C@@H]1CSSCCC(=O)N[C@H](Cc2ccc(O)cc2)C(=O)N[C@@H](Cc2ccccc2)C(=O)N[C@@H](CO)C(=O)N[C@@H](CC(N)=O)C(=O)N1
39 min,20 min,0.8 ng/mL,1.57,13 min,0.57,0.867 ng·h/mL,0.1%,7.65 ng·h/mL,,,,,NC(=O)CC[C@@H]1NC(=O)[C@H](Cc2ccccc2)NC(=O)[C@H](Cc2ccc(O)cc2)NC(=O)CCSSC[C@@H](C(=O)N2CCC[C@H]2C(=O)N[C@H](CCCN=C(N)N)C(=O)NCC(N)=O)NC(=O)[C@H](CC(N)=O)NC1=O [DESMOPRESSIN]
